Data published in article PMC10870986 (Indian Journal of Endocrinology and Metabolism, 2023).

Key:
[1] = Etiological profile of hyperprolactinemia, Endocrine OPD; assay type: in vivo, human; conditions: 50 subjects with hyperprolactinemia; use of drugs 56% of etiologies; Domperidone with and without PPI
[2] = Hyperprolactinemia in patients referred to a tertiary care hospital; assay type: in vivo, human; conditions: for drug-induced hyperprolactinemia with prolactin levels less than 100 ng/ml: number of cases / drug-induced hyperprolactinemia with prolactin levels greater than 100 ng/ml: number of cases: 11 drug-induced cases among 58
[3] = assay type: in vivo, human
[4] = Case: hypomagnesemia; assay type: in vivo, human; conditions: single child, Tab. MgO 200mg TID
[5] = Case: Chiari Frommel syndrome treated with bromocriptine; assay type: in vivo, human; conditions: single patient, 2.5mg for one month
[6] = Case: ACTH and prolactin co-secreting pituitary adenoma treated with cabergoline; assay type: in vivo, human; conditions: single patient
[7] = Giant prolactinoma case series, response to cabergoline; assay type: in vivo, human; conditions: follow-up MRI in 17 patients
In short: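 Patients with giant prolactinoma all received cabergoline, dose range 0.5-7 mg/week, over a mean follow-up of 11.78 ± 14.89 months. Tumour shrinkage was judged against the baseline maximum tumour dimension on follow-up MRI, which was available for 17 patients.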

[8] = Case: cabozantinib for metastatic MTC; assay type: in vivo, human; conditions: single patient
[9] = ref not given, cited from earlier work
[10] = Case: diazoxide in Prader-Willi Syndrome; assay type: in vivo, human; conditions: child with PWS
[11] = assay type: in vivo, human; remark: listed apart in the source
In short: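 Observational study of 167 diabetic outpatients seen January–June 2023. All had HbA1c, FPG and PPG uncontrolled on two or three oral hypoglycaemic agents and were unwilling to start insulin. Imeglimin was added as the third or fourth agent, and FPG, PPG, HbA1c and adverse effects were recorded afterwards.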

[12] = Orlistat vs orlistat + resveratrol in overweight/obese subjects, 12 weeks; assay type: in vivo, human
[13] = assay type: in vivo, human; conditions: orlistat 120 mg thrice daily, mean [SD]
[14] = Semaglutide in type 2 diabetes, cross sectional study; assay type: in vivo, human; conditions: Likert 5-point scale
[15] = Case series: immune check point inhibitor induced endocrine dysfunction; assay type: in vivo, human; conditions: series of ten patients with IRAE
[16] = Case: nivolumab induced endocrine dysfunction; assay type: in vivo, human; conditions: single patient, 240 mg fortnightly, after 10 cycles
[17] = Case: growth hormone therapy in short stature with Crohn's disease; assay type: in vivo, human; conditions: single patient
[18] = fulminant hepatic failure, fatal
[19] = last Ketoconazole dose the night before surgery, isoflurane anaesthesia
[20] = single patient on Ketoconazole 1200 mg/day and spironolactone 200 mg/day

O=c1[nH]c2ccccc2n1CCCN1CCC(n2c(=O)[nH]c3cc(Cl)ccc32)CC1 [Domperidone]
Among the drugs causing hyperprolactinemia: share of cases [1]: 53.57% | drug-induced hyperprolactinemia with prolactin levels less than 100 ng/ml: number of cases [2]: 3 cases

CC(=O)N1CCN(c2ccc(OCC3COC(Cn4ccnc4)(c4ccc(Cl)cc4Cl)O3)cc2)CC1 (centres unmarked) [Ketoconazole]
ALT, 5th post operative day [3, 18]: 5053 U/L | AST, 5th post operative day [3, 18]: 7844 L⁻¹ | GGT, 5th post operative day [3, 18]: 207 U/L | INR, 5th post operative day [3, 18]: > 11 | PT, 5th post operative day [3, 18]: > 120 s | aPTT, 5th post operative day [3, 18]: > 180 s | ALT, 4th post operative day [3, 19]: 433 U/L | AST, 4th post operative day [3, 19]: 370 U/L | GGT, 4th post operative day [3, 19]: 233 U/L | ALT before the surgery [3, 20]: 30 IU/ml | AST before the surgery [3, 20]: 27 IU/ml

[O]=[Mg] [MgO]
calcium on treatment [4]: 9.2 mg/dL | Serum Magnesium on treatment ([4]; at presentation 0.4mg/dl): 1.2 mg/dL

Cc1cc2c(s1)Nc1ccccc1N=C2N1CCN(C)CC1 [Olanzapine]
Among the drugs causing hyperprolactinemia: share of cases [1]: 3.57%

Cc1nc2n(c(=O)c1CCN1CCC(c3noc4cc(F)ccc34)CC1)CCCC2 [Risperidone]
Among the drugs causing hyperprolactinemia: share of cases [1]: 7.14% | drug-induced hyperprolactinemia with prolactin levels greater than 100 ng/ml: number of cases [2]: 1 cases | drug-induced hyperprolactinemia with prolactin levels less than 100 ng/ml: number of cases [2]: 1 cases

CN[C@H]1CC[C@@H](c2ccc(Cl)c(Cl)c2)c2ccccc21 [Sertraline]
Among the drugs causing hyperprolactinemia: share of cases [1]: 3.57%

CC(C)C[C@H]1C(=O)N2CCC[C@H]2[C@]2(O)O[C@](NC(=O)[C@@H]3C=C4c5cccc6[nH]c(Br)c(c56)C[C@H]4N(C)C3)(C(C)C)C(=O)N12 [bromocriptine]
effect on galactorrhea [5]: Milk secretion was slowed down

C=CCN1C[C@H](C(=O)N(CCCN(C)C)C(=O)NCC)C[C@@H]2c3cccc4[nH]cc(c34)C[C@H]21 [cabergoline]
outcome at increased dose ([6]; cabergoline 2mg/week): developed adrenal insufficiency | Follow up prolactin ([6]; on cabergoline 0.5mg/week, before dose increase): 15737 miu/l | Stimulated cortisol ([6]; post 3 days of cabergoline 0.5mg/week): 535 nmol/L | 8am cortisol ([6]; post 3 days of cabergoline 0.5mg/week, before 525nmol/l): 132 nmol/L | Prolactin ([6]; post 3 days of cabergoline 0.5mg/week, before 20982miu/l): 9215 miu/l | Tumor shrinkage <50%, share of patients ([7]; 2 patients): 11.76% | disappearance of radiologically detectable tumor, share of patients ([7]; 2 patients): 11.76% | Tumor shrinkage of >50% from the baseline, share of patients ([7]; 13 patients): 76.47%

COc1cc2nccc(Oc3ccc(NC(=O)C4(C(=O)Nc5ccc(F)cc5)CC4)cc3)c2cc1OC [cabozantinib]
response of metastatic MTC [8]: good response | tolerability [8]: stopped due to side effects

COc1cc(CNC(=O)CCCC/C=C/C(C)C)ccc1O [capsaicin]
pain control, capsaicin lotion compared with placebo ([9]; analysis on treatment intention, all pain measures): insignificant improvement in pain control | pain relief, topical capsaicin cream […], multicenter controlled trial ([9]; initial results, vs placebo): more relief of the pain associated with diabetic neuropathy than placebo | tolerability, capsaicin […] cream ([9]; may lead to withdrawal from the study): local skin irritation, which is often mild and transient | pain relief, capsaicin […] cream applied to the painful area ([9]; painful diabetic neuropathy): significant pain relief | pain relief, topical capsaicin […] for four to six weeks [9]: either complete or significant relief

CC1=NS(=O)(=O)c2cc(Cl)ccc2N1 [diazoxide]
tolerability ([10]; 3 mg/kg/d): well tolerated | effect on hyperphagia ([10]; 3 mg/kg/d in two divided doses, after 3 weeks): perceptible reduction in hyperphagia

C[C@H]1N=C(N(C)C)N=C(N)N1 [imeglimin]
most common adverse effect ([11]; n=167): gastrointestinal issues | HbA1c after imeglimin was added ([11]; n=167, add-on to two or three OHAs, baseline 9.1±1.8, p=0.004): 7.2±1.2 | FPG after imeglimin was added ([11]; n=167, add-on to two or three OHAs, baseline 176.61±45.75, p=0.013): 108.05±24.79 | PPG after imeglimin was added ([11]; n=167, add-on to two or three OHAs, baseline 247.86±68.17, p=0.020): 156.49±38.53

CCN1CCC[C@H]1CNC(=O)c1cc(S(N)(=O)=O)ccc1OC [levosulpiride]
drug-induced hyperprolactinemia with prolactin levels greater than 100 ng/ml: number of cases [2]: 5 cases | drug-induced hyperprolactinemia with prolactin levels less than 100 ng/ml: number of cases [2]: 1 cases | prolactin levels in drug-induced hyperprolactinemia ([2]; statement of the conclusion): > 100 ng/mL

CCCCCCCCCCC[C@@H](C[C@@H]1OC(=O)[C@H]1CCCCCC)OC(=O)[C@H](CC(C)C)NC=O [orlistat]
diarrhoea, number of patients [12]: 7 patients | weight loss, patients with diabetes with a BMI >=30 ([12]; sub-group, p=0.045): -1.04 kg | weight loss, patients with diabetes with steatosis ([12]; sub-group, p=0.048): -0.44 kg | weight loss compared to baseline ([12]; thrice daily, 247 completers, mean body weight ~80 kg): -2.92 kg | mean weight loss after 2 months, group 2 ([13]; patients with diabetes): 6.3 [4.9] % | mean weight loss after 4 months, group 2 ([13]; patients with diabetes): 8.7 [4.7] % | mean weight loss after 6 months, group 2 ([13]; patients with diabetes): 12.9 [2.4] % | mean weight loss after 2 months, group 1 ([13]; patients without diabetes): 7.1 [6.1] % | mean weight loss after 4 months, group 1 ([13]; patients without diabetes): 14.6 [12.9] % | mean weight loss after 6 months, group 1 ([13]; patients without diabetes): 16.1 [6.7] % | mean weight loss after 2 months, group 3 ([13]; prediabetic patients): 6 [2.6] % | mean weight loss after 4 months, group 3 ([13]; prediabetic patients): 15.5 [15.4] % | mean weight loss after 6 months, group 3 ([13]; prediabetic patients): 15.8 [6.2] %

CC[C@H](C)[C@H](NC(=O)[C@H](Cc1ccccc1)NC(=O)[C@H](CCC(=O)O)NC(=O)[C@H](CCCCNC(=O)COCCOCCNC(=O)COCCOCCNC(=O)CC[C@H](NC(=O)CCCCCCCCCCCCCCCCC(=O)O)C(=O)O)NC(=O)[C@H](C)NC(=O)[C@H](C)NC(=O)[C@H](CCC(N)=O)NC(=O)CNC(=O)[C@H](CCC(=O)O)NC(=O)[C@H](CC(C)C)NC(=O)[C@H](Cc1ccc(O)cc1)NC(=O)[C@H](CO)NC(=O)[C@H](CO)NC(=O)[C@@H](NC(=O)[C@H](CC(=O)O)NC(=O)[C@H](CO)NC(=O)[C@@H](NC(=O)[C@H](Cc1ccccc1)NC(=O)[C@@H](NC(=O)CNC(=O)[C@H](CCC(=O)O)NC(=O)C(C)(C)NC(=O)[C@@H](N)Cc1cnc[nH]1)[C@@H](C)O)[C@@H](C)O)C(C)C)C(=O)N[C@@H](C)C(=O)N[C@@H](Cc1c[nH]c2ccccc12)C(=O)N[C@@H](CC(C)C)C(=O)N[C@H](C(=O)N[C@@H](CCCNC(=N)N)C(=O)NCC(=O)N[C@@H](CCCNC(=N)N)C(=O)NCC(=O)O)C(C)C [semaglutide]
patients rating strongly agree or agree for adverse event: diarrhoea [14]: 91.3% | patients rating strongly agree or agree for adverse event: loss of appetite [14]: 87.4% | patients rating strongly agree or agree for adverse event: nausea [14]: 93.5%

nivolumab
patients with isolated thyroid dysfunction on the drug [15]: five | immune-related adverse events diagnosed [16]: checkpoint inhibitor induced diabetes mellitus (CPI-DM) and central adrenal insufficiency

rHGH: recombinant growth hormone injection
catchup growth ([17]; 0.18mg/kg/week, 6 months): 7 cm | growth thereafter at higher doses ([17]; 0.3mg/kg/week, undiagnosed Crohn's disease): height remained static
